Measurements published in the RNAGym collection of RNA variant scans (doi:10.1002/anie.201605470).

B1: Osa-1-4 twister ribozyme (parent)
chain: CCGCCUAACACUGCCAAUGCCGGUCCCAAGCCCGGAUAAAAGUGGAGGGGGCGG

Variants of: B1
Assay: self-cleavage, relative activity (ratio to wild type); higher = more cleavage; co-transcriptional
Procedure, shortened: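 The 48 positions downstream of the cleavage site in a DNA template for a 54-nucleotide Oryza sativa twister ribozyme carried 97 % wild-type base and 1 % of each other base. After in vitro transcription (2 h, 37 °C) with co-transcriptional self-cleavage, the RNA was reverse-transcribed with a template-switching oligonucleotide, PCR-amplified and deep-sequenced. Relative activity is the fraction cleaved, judged by reads with or without upstream sequence and normalised to wild type.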

Variant | self-cleavage
A29G A36C | 0.07
A29G A36U | 0.32
A29G A36G | 0.47
A29C A8U | 0.02
A29C A8C | 0.04
A29C A8G | 0.03
A29C G51A | 0.03
A29C G51U | 0.03
A29C G51C | 0.02
A28U U43G | 0.15
A28U U43C | 0.15
A28U U43A | 0.28
A29C G35C | 0.02
A29C G35A | 0.04
A29C G35U | 0.05
A29G C9U | 0.06
A29G C9A | 0.05
A29G C9G | 0.09
A28U C14G | 0.07
A28U C14U | 0.14
A28U C14A | 0.05
A29C C15U | 0.03
A29C C15A | 0.02
A29C C15G | 0.04

Variant | self-cleavage
A29G C20A | 0.33
A29G C20U | 0.28
A29G C20G | 0.04
A29G A46U | 0.04
A29G A46G | 0.04
A29G A46C | 0.03
A29C G47C | 0.02
A29C G47A | 0.02
A29C G47U | 0.03
A28U A36U | 0.94
A28U A36C | 0.21
A28U A36G | 0.99
A29G C11A | 0.08
A29G C11U | 0.11
A29G C11G | 0.07
A29G A8U | 0.07
A29G A8G | 0.11
A29G A8C | 0.04
A28G U18C | 0.23
A28G U18G | 0.59
A28G U18A | 0.34
A28U G54U | 0.72
A28U G54A | 0.66
A28U G54C | 0.71

Variant | self-cleavage
A28G U12C | 0.1
A28G U12A | 0.12
A28G U12G | 0.07
A28U A40G | 0.24
A28U A40U | 0.2
A28U A40C | 0.04
A29G A7U | 0.14
A29G A7C | 0.03
A29G A7G | 0.11
A29C | 0.05
A29G | 0.4
A29C C31U | 0.02
A29C C31G | 0.02
A29C C31A | 0.02
A29C G48C | 0.02
A29C G48U | 0.01
A29C G48A | 0.01
A29C C11A | 0.04
A29C C11U | 0.04
A29C C11G | 0.02
A28G U37A | 0.25
A28G U37C | 0.37
A28G U37G | 0.51
A29C G13C | 0.01

Variant | self-cleavage
A29C G13A | 0.02
A29C G13U | 0.01
A29C A39U | 0.03
A29C A39C | 0.04
A29C A39G | 0.03
A29C A46C | 0.02
A29C A46U | 0.02
A29C A46G | 0.02
A29C G19A | 0.04
A29C G19C | 0.02
A29C G19U | 0.03
A28U G22A | 0.34
A28U G22U | 0.2
A28U G22C | 0.06
A28U G48A | 0.06
A28U G48C | 0.06
A28U G48U | 0.06
A29G C21A | 0.1
A29G C21U | 0.17
A29G C21G | 0.07
A28U G19C | 0.07
A28U G19A | 0.24
A28U G19U | 0.13
A28U A41C | 0.79

Variant | self-cleavage
A28U A41U | 0.93
A28U A41G | 0.29
A28U G42A | 0.16
A28U G42U | 0.06
A28U G42C | 0.09
A28U A29C | 0.03
A28U A29U | 0.06
A28U A29G | 0.08
A29C C21U | 0.06
A29C C21A | 0.04
A29C C21G | 0.02
A29C G49U | 0.02
A29C G49A | 0.02
A29C G49C | 0.01
A29C C20A | 0.03
A29C C20U | 0.08
A29C C20G | 0.02
A29C C9A | 0.02
A29C C9G | 0.05
A29C C9U | 0.02
A28U C31G | 0.07
A28U C31U | 0.19
A28U C31A | 0.03
A28U G53A | 0.42

Variant | self-cleavage
A28U G53U | 0.15
A28U G53C | 0.08
A28U C20A | 0.9
A28U C20U | 0.95
A28U C20G | 0.09
A28G U24G | 0.02
A28G U24A | 0.06
A28G U24C | 0.07
A29G C15A | 0.06
A29G C15U | 0.05
A29G C15G | 0.08
A29C C26U | 0.03
A29C C26A | 0.02
A29C C26G | 0.02
A28U G30U | 0.04
A28U G30A | 0.04
A28U G30C | 0.05
A28U C25U | 0.28
A28U C25A | 0.07
A28U C25G | 0.05
A29C C52A | 0.06
A29C C52G | 0.05
A29C C52U | 0.06
A29C U12A | 0.05

Variant | self-cleavage
A29C U12C | 0.03
A29C U12G | 0.03
A29C G54C | 0.04
A29C G54U | 0.08
A29C G54A | 0.03
A29C U24C | 0.09
A29C U24G | 0.02
A29C U24A | 0.04
A29C C33U | 0.03
A29C C33G | 0.01
A29C C33A | 0.04
A28U C15G | 0.14
A28U C15A | 0.11
A28U C15U | 0.1
A28U C52A | 0.93
A28U C52G | 0.96
A28U C52U | 0.97
A29C A7G | 0.03
A29C A7U | 0.01
A29C A7C | 0.03
A29C G50A | 0.05
A29C G50C | 0.03
A29C G50U | 0.04
A29C G22U | 0.05

Variant | self-cleavage
A29C G22C | 0.03
A29C G22A | 0.08
A29G A39C | 0.06
A29G A39G | 0.09
A29G A39U | 0.11
A28U G34U | 0.28
A28U G34A | 0.39
A28U G34C | 0.18
A29C C25G | 0.02
A29C C25U | 0.03
A29C C25A | 0.04
A28U C21U | 0.93
A28U C21G | 0.07
A28U C21A | 0.16
A28U G49A | 0.08
A28U G49C | 0.06
A28U G49U | 0.09
A28G G50U | 0.23
A28U A38C | 0.95
A28U A38G | 0.92
A28U A38U | 0.87
A29C G42U | 0.01
A29C G42A | 0.03
A29C G42C | 0.02

Variant | self-cleavage
A29C U18A | 0.04
A29C U18C | 0.04
A29C U18G | 0.06
A28U G23U | 0.07
A28U G23A | 0.14
A28U G23C | 0.05
A29C U43A | 0.03
A29C U43C | 0.03
A29C U43G | 0.05
A28U C11U | 0.7
A28U C11A | 0.27
A28U C11G | 0.12
A29C G34C | 0.03
A29C G34U | 0.03
A29C G34A | 0.04
A29C A41C | 0.05
A29C A41G | 0.04
A29C A41U | 0.05
A28U A7U | 0.07
A28U A7G | 0.13
A28U A7C | 0.04
A29C G45C | 0.01
A29C G45A | 0.02
A29C G45U | 0.01

Variant | self-cleavage
A28U A8G | 0.18
A28U A8U | 0.09
A28U A8C | 0.06
A28U G35U | 0.71
A28U G35A | 0.73
A28U G35C | 0.15
A28G G54A | 0.15
A28G G54C | 0.14
A28G G54U | 0.27
A28G G53A | 0.14
A28G G53C | 0.06
A28G G53U | 0.1
A29C U37C | 0.04
A29C U37G | 0.06
A29C U37A | 0.04
A28U U12A | 0.38
A28U U12C | 0.13
A28U U12G | 0.11
A29C A36G | 0.07
A29C A36U | 0.04
A29C A36C | 0.03
A29C G44C | 0.05
A29C G44A | 0.04
A29C G44U | 0.05

Variant | self-cleavage
A29C C27G | 0.02
A29C C27U | 0.02
A29C C27A | 0.04
A28U C32G | 0.1
A28U C32A | 0.07
A28U C32U | 0.1
A29G C14U | 0.06
A29G C14A | 0.04
A29G C14G | 0.08
A28U A39C | 0.63
A28U A39G | 0.79
A28U A39U | 0.76
A28G U43A | 0.14
A28G U43C | 0.1
A28G U43G | 0.09
A28U | 0.96
A29G A38G | 0.15
A29G A38U | 0.16
A29G A38C | 0.16
A28U C33G | 0.05
A28U C33U | 0.49
A28U C33A | 0.08
A28U C26G | 0.1
A28U C26A | 0.04

Variant | self-cleavage
A28U C26U | 0.22
A28U G13A | 0.06
A28U G13U | 0.03
A28U G13C | 0.02
A29G A41G | 0.12
A29G A41U | 0.46
A29G A41C | 0.21
A29C G23A | 0.05
A29C G23U | 0.02
A29C G23C | 0.02
A28U G47A | 0.09
A28U G47C | 0.06
A28U G47U | 0.1
A29C A38U | 0.03
A29C A38C | 0.04
A29C A38G | 0.04
A28U U37C | 0.97
A28U U37G | 0.97
A28U U37A | 0.68
A28U G50U | 0.95
A28U G50C | 0.81
A28U G50A | 0.42
A29C G53C | 0.02
A29C G53U | 0.03

Variant | self-cleavage
A29C G53A | 0.03
A28U U24C | 0.09
A28U U24G | 0.02
A28U U24A | 0.08
A29C C32U | 0.03
A29C C32A | 0.03
A29C C32G | 0.03
A29C A40C | 0.02
A29C A40U | 0.04
A29C A40G | 0.02
A28U A46G | 0.7
A28U A46C | 0.07
A28U A46U | 0.08
A29C G30U | 0.02
A29C G30A | 0.02
A29C G30C | 0.01
A28U C9G | 0.35
A28U C9U | 0.57
A28U C9A | 0.16
A28U U18C | 0.73
A28U U18A | 0.91
A28U U18G | 0.91
A29C C14G | 0.02
A29C C14A | 0.02

Variant | self-cleavage
A29C C14U | 0.03
A28U G45U | 0.07
A28U G45A | 0.09
A28U G45C | 0.06
A28U C27A | 0.09
A28U C27U | 0.15
A28U C27G | 0.05
A28G G51U | 0.06
A28G G51A | 0.11
A28G G51C | 0.06
A29G A40G | 0.07
A29G A40U | 0.15
A29G A40C | 0.04
A29G C25A | 0.04
A29G C25G | 0.04
A29G C25U | 0.08
A28U G51C | 0.08
A28U G51U | 0.2
A28U G51A | 0.28
A28U G44A | 0.74
A28U G44U | 0.49
A28U G44C | 0.78
